The record followed here is the RNAGym collection of RNA variant scans (doi:10.1002/anie.201605470).

First the molecules themselves.
B1: Osa-1-4 twister ribozyme (parent)
chain: CCGCCUAACACUGCCAAUGCCGGUCCCAAGCCCGGAUAAAAGUGGAGGGGGCGG

Variants of B1 are the subject of the data set. Kind of data set: self-cleavage, relative activity (ratio to wild type); higher = more cleavage; co-transcriptional. In outline: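 Values are relative activity: the fraction cleaved, normalised to wild type. A doped DNA template for a 54-nucleotide twister ribozyme from Oryza sativa had 97 % wild-type base and 1 % of each other base at the 48 positions downstream of the cleavage site. The RNA was transcribed in vitro for 2 h at 37 °C so that it could cleave itself co-transcriptionally, then sequenced deeply, with cleavage status scored from the presence or absence of upstream sequence in reads.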
For CCGCCUAACACUGCCAAUGCCGGUCCCAAGCCCGGAUAAAAGUGGAGGUUGCGG [G49U G50U], the self-cleavage was 0.21.

For the variant CCGCCUAACACUGCCAAUGCCGGUCCCAAGCCCGGAUAAAAGUGGAGGUCGCGG [G49U G50C], the self-cleavage came out at 0.31.

As for CCGCCUAACACUGCCAAUGCCGGUCCCAAGCCCGGACAAAAGUGGAGGGAGCGG [G50A U37C], the self-cleavage worked out at 0.84.

For CCGCCUAACACUGCCAAUGCCGGUCCCAAGCCCGGAGAAAAGUGGAGGGAGCGG [G50A U37G], the self-cleavage came to 0.74.

On to CCGCCUAACACUGCCAAUGCCGGUCCCAAGCCCGGAAAAAAGUGGAGGGAGCGG [G50A U37A], for which the self-cleavage was 0.38.

In the case of CCGCCUAACACUGCCAAUGCCGGUCCCAAGCCCGGAUAAAAGUGGAGGGAACGG [G50A G51A], the self-cleavage came out at 0.5.

In the case of CCGCCUAACACUGCCAAUGCCGGUCCCAAGCCCGGAUAAAAGUGGAGGGACCGG [G50A G51C], the self-cleavage is 0.12.

CCGCCUAACACUGCCAAUGCCGGUCCCAAGCCCGGAUAAAAGUGGAGGGAUCGG [G50A G51U]: the self-cleavage worked out at 0.16.

For CCGCCUAACACUGCCAAUGCCGGGCCCAAGCCCGGAUAAAAGUGGAGGUGGCGG [G49U U24G], the self-cleavage was 0.02.

For CCGCCUAACACUGCCAAUGCCGGCCCCAAGCCCGGAUAAAAGUGGAGGUGGCGG [G49U U24C], the self-cleavage was determined as 0.04.

As for CCGCCUAACACUGCCAAUGCCGGACCCAAGCCCGGAUAAAAGUGGAGGUGGCGG [G49U U24A], the self-cleavage is 0.04.

As for CCGCCUAACACUGCCAAUGCCGGUCCCAAGCCCGGAUAAAAGUGGAGGGAGCUG [G50A G53U], the self-cleavage came out at 0.9.

Consider CCGCCUAACACUGCCAAUGCCGGUCCCAAGCCCGGAUAAAAGUGGAGGGAGCCG [G50A G53C], for which the self-cleavage worked out at 0.32.

Turning to CCGCCUAACACUGCCAAUGCCGGUCCCAAGCCCGGAUAAAAGUGGAGGGAGCAG [G50A G53A], the self-cleavage was 0.94.

In the case of CCGCCUAACACUGCCAAUGCCGGUCCCAAGCCCGGAUAAAAGUGGAGGGAGCGA [G50A G54A], the self-cleavage stood at 0.97.

For CCGCCUAACACUGCCAAUGCCGGUCCCAAGCCCGGAUAAAAGUGGAGGGAGCGC [G50A G54C], the self-cleavage is 0.99.

Regarding CCGCCUAACACUGCCAAUGCCGGUCCCAAGCCCGGAUAAAAGUGGAGGGAGCGU [G50A G54U], the self-cleavage was found to be 0.96.

With CCGCCUAACACUGCCAAUGCCGGUCCCAAGCCCGGAUAAAAGAGGAGGUGGCGG [G49U U43A], the self-cleavage was determined as 0.08.

Turning to CCGCCUAACACUGCCAAUGCCGGUCCCAAGCCCGGAUAAAAGCGGAGGUGGCGG [G49U U43C], the self-cleavage amounted to 0.04.

On to CCGCCUAACACUGCCAAUGCCGGUCCCAAGCCCGGAUAAAAGGGGAGGUGGCGG [G49U U43G], for which the self-cleavage was 0.06.

For the variant CCGCCUAACACUGCCAAUGCCGGUCCCAAGCCCGGAUAAAAGUGGAGGUGCCGG [G49U G51C], the self-cleavage was 0.06.

As for CCGCCUAACACUGCCAAUGCCGGUCCCAAGCCCGGAUAAAAGUGGAGGUGACGG [G49U G51A], the self-cleavage is 0.32.

With CCGCCUAACACUGCCAAUGCCGGUCCCAAGCCCGGAUAAAAGUGGAGGUGUCGG [G49U G51U], the self-cleavage turned out to be 0.12.

Turning to CCGCCUAACACUGCCAAUGCCGGUCCCAAGCCCGGAUAAAAGUGGAGGUGGCGC [G49U G54C], the self-cleavage is 0.06.

CCGCCUAACACUGCCAAUGCCGGUCCCAAGCCCGGAUAAAAGUGGAGGUGGCGA [G49U G54A]: the self-cleavage came to 0.1.

CCGCCUAACACUGCCAAUGCCGGUCCCAAGCCCGGAUAAAAGUGGAGGUGGCGU [G49U G54U]: the self-cleavage was determined as 0.26.

For the variant CCGCCUAACACGGCCAAUGCCGGUCCCAAGCCCGGAUAAAAGUGGAGGGAGCGG [G50A U12G], the self-cleavage came to 0.11.

On to CCGCCUAACACCGCCAAUGCCGGUCCCAAGCCCGGAUAAAAGUGGAGGGAGCGG [G50A U12C], for which the self-cleavage was 0.37.

Regarding CCGCCUAACACAGCCAAUGCCGGUCCCAAGCCCGGAUAAAAGUGGAGGGAGCGG [G50A U12A], the self-cleavage was 0.44.

In the case of CCGCCUAACACUGCCAAAGCCGGUCCCAAGCCCGGAUAAAAGUGGAGGUGGCGG [G49U U18A], the self-cleavage is 0.15.

Turning to CCGCCUAACACUGCCAACGCCGGUCCCAAGCCCGGAUAAAAGUGGAGGUGGCGG [G49U U18C], the self-cleavage worked out at 0.16.

For the variant CCGCCUAACACUGCCAAGGCCGGUCCCAAGCCCGGAUAAAAGUGGAGGUGGCGG [G49U U18G], the self-cleavage was 0.29.

As for CCGCCUAACACUGCCAAUGCCGGUCCCAAGCCCGGAUAAAAGUGGAGGUGGCAG [G49U G53A], the self-cleavage came to 0.07.

Regarding CCGCCUAACACUGCCAAUGCCGGUCCCAAGCCCGGAUAAAAGUGGAGGUGGCCG [G49U G53C], the self-cleavage amounted to 0.04.

Take CCGCCUAACACUGCCAAUGCCGGUCCCAAGCCCGGAUAAAAGUGGAGGUGGCUG [G49U G53U]: the self-cleavage was found to be 0.07.

In the case of CCGCCUAACACUGCCAAUGCCGGCCCCAAGCCCGGAUAAAAGUGGAGGGAGCGG [G50A U24C], the self-cleavage turned out to be 0.64.

CCGCCUAACACUGCCAAUGCCGGGCCCAAGCCCGGAUAAAAGUGGAGGGAGCGG [G50A U24G]: the self-cleavage was 0.02.

With CCGCCUAACACUGCCAAUGCCGGACCCAAGCCCGGAUAAAAGUGGAGGGAGCGG [G50A U24A], the self-cleavage turned out to be 0.6.

With CCGCCUAACACUGCCAAUGCCGGUCCCAAGCCCGGAUAAAAGAGGAGGGAGCGG [G50A U43A], the self-cleavage was 0.38.

Take CCGCCUAACACAGCCAAUGCCGGUCCCAAGCCCGGAUAAAAGUGGAGGUGGCGG [G49U U12A]: the self-cleavage is 0.09.

With CCGCCUAACACGGCCAAUGCCGGUCCCAAGCCCGGAUAAAAGUGGAGGUGGCGG [G49U U12G], the self-cleavage is 0.07.

Take CCGCCUAACACCGCCAAUGCCGGUCCCAAGCCCGGAUAAAAGUGGAGGUGGCGG [G49U U12C]: the self-cleavage stood at 0.04.

As for CCGCCUAACACUGCCAAUGCCGGUCCCAAGCCCGGACAAAAGUGGAGGUGGCGG [G49U U37C], the self-cleavage is 0.18.

As to CCGCCUAACACUGCCAAUGCCGGUCCCAAGCCCGGAAAAAAGUGGAGGUGGCGG [G49U U37A], the self-cleavage came out at 0.12.

For the variant CCGCCUAACACUGCCAAUGCCGGUCCCAAGCCCGGAGAAAAGUGGAGGUGGCGG [G49U U37G], the self-cleavage turned out to be 0.3.

On to CCGCCUAACACUGCCAAUGCCGGUCCCAAGCCCGGAUAAAAGUGGAGGGAGCGG [G50A], for which the self-cleavage came out at 0.76.

Regarding CCGCCUAACACUGCCAAAGCCGGUCCCAAGCCCGGAUAAAAGUGGAGGGAGCGG [G50A U18A], the self-cleavage amounted to 0.61.

Regarding CCGCCUAACACUGCCAAGGCCGGUCCCAAGCCCGGAUAAAAGUGGAGGGAGCGG [G50A U18G], the self-cleavage is 0.79.

Regarding CCGCCUAACACUGCCAACGCCGGUCCCAAGCCCGGAUAAAAGUGGAGGGAGCGG [G50A U18C], the self-cleavage is 0.45.
